Assay outcomes as filed in PubChem BioAssay.
Hits are enriched below; roughly 2.3% of the tested compounds scored in any of these assays.
TRPC6 inhibitor – inhibitors of mouse TRPC6 channel; 1.1% of 310,000 active; HEK293-TRPC6, membrane potential dye, ACh-evoked depolarization; stronger effect = lower value; Q61143; B-score at 10 µM;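 active = B-score under library mean minus 3 SD, initial fluorescence not abnormally high, positive integrated signal ratio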;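 also: B-score derived from integrated fluorescence ratio over the kinetic read; more negative B-score means stronger inhibition of depolarization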
TRPC4 potent – TRPC4 (mouse) allosteric potentiation; 0.42% of 310,000 active; AID 2227; B-score at 10 µM; HEK293 TRPC4beta/mu-opioid, DAMGO EC20, Fluo-4 Ca2+ flux; stronger effect = higher value; Q9QUQ5;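 active = B-score of calcium response area above 5 SD of library B-scores, with initial fluorescence ratio within 5 SD of library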;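 also: B-score of integrated fluorescence ratio over time as area under calcium response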
TRPC4 act – TRPC4 (mouse) channel activation; Q9QUQ5; HEK293 TRPC4beta/mu-opioid, Fluo4 calcium fluorescence; stronger effect = higher value; B-score at 10 µM; 0.49% of 310,000 active; AID 2237;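 active = B-score above 5 SD of library B-scores, and initial fluorescence ratio not above library mean plus 5 SD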;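 also: positive B-score marks a calcium rise read as TRPC4 activation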
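Assay system: HEK293 stable line with TRPC4beta plus mu-opioid receptor. Times: dye 45 min RT, read 110 s. Measured by: kinetic Fluo4 calcium fluorescence. Measure: B score of integrated ratio. Controls: assay buffer as low control, maximal DAMGO as high control.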
TRPC4 inh – TRPC4 (mouse) channel inhibition. Q9QUQ5. HEK293 TRPC4beta/mu-opioid, DAMGO-evoked Fluo4 calcium flux; stronger effect = lower value. B-score at 10 µM. 0.39% of 300,000 active;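 active = B-score over 3 SD under the library average, no early fluorescence shift, positive overall ratio signal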
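Assay system: HEK293 cells with stable TRPC4beta plus mu-opioid receptor expression. Dosing: single dose. Measured by: Fluo4 Ca2+ flux fluorescence. Also added: DAMGO in two steps, submaximal then maximal. Read-out: B score from integrated Fluo4 fluorescence ratio.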
TRPC6 act – activators of mouse TRPC6 channel | AID 2550 | B-score at 10 µM | 0.13% of 310,000 active | HEK293-TRPC6 membrane potential dye fluorescence; stronger effect = higher value;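 active = B-score of the integrated fluorescence ratio above library mean plus 3 SD, and starting fluorescence ratio within library mean plus 5 SD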;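 also: higher score means more depolarization so channel activation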
An asterisk follows results filed as active.

For COc1ccc(C(CNC(=O)c2oc3ccc(Cl)cc3c2C)N2CCCCC2)cc1 (centres undefined) the results were TRPC6 inhibitor inactive, TRPC4 potent inactive, TRPC4 act inactive, TRPC4 inh -5* and TRPC6 act inactive.
`Cn1c(=O)c2c(nc(CN3CCc4ccccc4C3)n2Cc2cccc(Cl)c2)n(C)c1=O` gave TRPC6 inhibitor inactive, TRPC4 potent 73*, TRPC4 act inactive, TRPC4 inh inactive and TRPC6 act inactive.
CN(C)CCNC(=O)c1cc2sc3ccccc3c2s1 was read as TRPC6 inhibitor inactive, TRPC4 potent 10*, TRPC4 act inactive, TRPC4 inh inactive and TRPC6 act inactive.
For O=[N+]([O-])c1ccc(SCCc2ccccn2)cc1 the results were TRPC6 inhibitor inactive, TRPC4 potent 14*, TRPC4 act inactive, TRPC4 inh inactive and TRPC6 act inactive.
For c1ccc(-c2csc3ncnc(NCCN4CCOCC4)c23)cc1 the results were TRPC6 inhibitor inactive, TRPC4 potent inactive, TRPC4 act inactive, TRPC4 inh inactive and TRPC6 act inactive.
CC(C)Oc1cccc(C(=O)C2CCCN(Cc3cnn(C(C)C)c3)C2)c1 (centres undefined) was read as TRPC6 inhibitor inactive, TRPC4 potent inactive, TRPC4 act inactive, TRPC4 inh -6* and TRPC6 act inactive.
`CC1c2ccccc2SC(CCCN(C)C)c2ccccc21` (centres undefined) gave TRPC6 inhibitor inactive, TRPC4 potent inactive, TRPC4 act inactive, TRPC4 inh inactive and TRPC6 act inactive.
COC(=O)c1ccc(/C=N/N2CCN(Cc3ccc(C)cc3C)CC2)cc1 was read as TRPC6 inhibitor inactive, TRPC4 potent 16*, TRPC4 act inactive, TRPC4 inh inactive and TRPC6 act inactive.
Screening COc1ccc(C(CNC(=O)c2cc(C)on2)N(C)C)cc1 (centres undefined) returned TRPC6 inhibitor inactive, TRPC4 potent inactive, TRPC4 act 84*, TRPC4 inh inactive and TRPC6 act inactive.
`COC(=O)[C@@]12CCCCN1[C@H](c1ccc(-c3ccc(C(C)=O)cc3)cc1)[C@@H]1C(=O)N(C)C(=O)[C@@H]12` gave TRPC6 inhibitor inactive, TRPC4 potent 43*, TRPC4 act inactive, TRPC4 inh inactive and TRPC6 act inactive.
CCCCCCOc1ccc(N2C(=O)CC(N3CCN(CCN=CC4=C(O)CC(C)(C)CC4=O)CC3)C2=O)cc1 (centres undefined) was read as TRPC6 inhibitor inactive, TRPC4 potent inactive, TRPC4 act inactive, TRPC4 inh inactive and TRPC6 act inactive.
`COC(=O)c1cnc(Oc2c(Cl)cc(N)cc2Cl)cc1C(F)(F)F` gave TRPC6 inhibitor inactive, TRPC4 potent 22*, TRPC4 act inactive, TRPC4 inh inactive and TRPC6 act inactive.
For O=C(Nc1nc2ccccc2s1)c1ccc(N2CCCCC2)c([N+](=O)[O-])c1 the results were TRPC6 inhibitor inactive, TRPC4 potent inactive, TRPC4 act inactive, TRPC4 inh inactive and TRPC6 act inactive.
Screening CCN(CC)CCN(C(=O)c1ccc(Br)s1)c1nc2cc3c(cc2s1)OCCO3 returned TRPC6 inhibitor inactive, TRPC4 potent inactive, TRPC4 act inactive, TRPC4 inh inactive and TRPC6 act inactive.
For O=C(NCC1CCCO1)c1c(O)c2ccccc2[nH]c1=O (centres undefined) the results were TRPC6 inhibitor inactive, TRPC4 potent inactive, TRPC4 act inactive, TRPC4 inh inactive and TRPC6 act inactive.
Screening CN(C)C(CNC(=O)c1ccc2c(c1)S(=O)(=O)c1ccccc1C2=O)c1ccco1 (centres undefined) returned TRPC6 inhibitor inactive, TRPC4 potent inactive, TRPC4 act 120*, TRPC4 inh -8* and TRPC6 act inactive.
For CN(C)CCNc1ncnc2ccccc12 the results were TRPC6 inhibitor inactive, TRPC4 potent 11*, TRPC4 act inactive, TRPC4 inh inactive and TRPC6 act inactive.
`CCOC(=O)c1cc2c(=O)n3ccccc3nc2n(C(C)C)c1=NC(=O)c1ccco1` gave TRPC6 inhibitor inactive, TRPC4 potent inactive, TRPC4 act inactive, TRPC4 inh inactive and TRPC6 act inactive.
Screening Cc1nc2ccccc2n1CCOc1ccc(F)cc1 returned TRPC6 inhibitor inactive, TRPC4 potent inactive, TRPC4 act inactive, TRPC4 inh -6* and TRPC6 act inactive.
Screening Cc1onc(-c2ccccc2)c1C(=O)NC(=S)NNC(=O)c1ccco1 returned TRPC6 inhibitor inactive, TRPC4 potent inactive, TRPC4 act 84*, TRPC4 inh inactive and TRPC6 act inactive.
Screening C[n+]1ccc(C(=O)Nc2ccccc2Cl)cc1 returned TRPC6 inhibitor inactive, TRPC4 potent inactive, TRPC4 act inactive, TRPC4 inh inactive and TRPC6 act inactive.
COc1ccccc1C(CCNCc1ccc(N(C)C)cc1)c1ccc(OC(C)C)cc1 (centres undefined) was read as TRPC6 inhibitor inactive, TRPC4 potent inactive, TRPC4 act 47*, TRPC4 inh inactive and TRPC6 act inactive.
Screening Cc1cc(C)c(CN2CCN(Cc3ccc(C)o3)C(CCO)C2)c(-n2cccn2)c1 (centres undefined) returned TRPC6 inhibitor inactive, TRPC4 potent inactive, TRPC4 act 77*, TRPC4 inh inactive and TRPC6 act inactive.
CCSc1ncccc1-c1nc2ccccc2[nH]1 was read as TRPC6 inhibitor inactive, TRPC4 potent inactive, TRPC4 act inactive, TRPC4 inh -7* and TRPC6 act inactive.
`CC(C)OC(=O)c1c2nc3ccccc3nc2n2c1[nH]c(=O)c1ccccc12` gave TRPC6 inhibitor inactive, TRPC4 potent 10*, TRPC4 act inactive, TRPC4 inh inactive and TRPC6 act inactive.
For CCc1ccc(CNc2ccc3c(c2)ncn3C(C)(C)C)cc1 the results were TRPC6 inhibitor inactive, TRPC4 potent inactive, TRPC4 act inactive, TRPC4 inh inactive and TRPC6 act inactive.
Screening O=C(NN=C1CCCCCC1)c1cccs1 returned TRPC6 inhibitor inactive, TRPC4 potent inactive, TRPC4 act inactive, TRPC4 inh inactive and TRPC6 act inactive.
For Cn1c2c(c(=O)n(C)c1=O)C(C(F)(F)F)(C(F)(F)F)N=C(CCC1CCCCC1)N2 the results were TRPC6 inhibitor inactive, TRPC4 potent 11*, TRPC4 act inactive, TRPC4 inh inactive and TRPC6 act inactive.
`COc1ccc(CN(CCN(C)C)c2ccccn2)cc1` gave TRPC6 inhibitor inactive, TRPC4 potent inactive, TRPC4 act inactive, TRPC4 inh inactive and TRPC6 act inactive.
